Measured values as given in ChEMBL document CHEMBL1146217, “Growth inhibition of Mycobacterium bovis, Mycobacterium tuberculosis and Mycobacterium avium in vitro: effect of 1-beta-D-2'-arabinofuranosyl and 1-(2'-deoxy-2'-fluoro-beta-D-2'-ribofuranosyl) pyrimidine nucleoside analogs” (J Med Chem, 2007).
Values after ≈ are worked out from the molar mass of the structure shown.

How the values were obtained:
[1] = test system: Mycobacterium tuberculosis; test: Antimycobacterial activity against Mycobacterium tuberculosis H37Ra at 50 ug/mL by microplate Alamar blue assay; format: functional
In short: (§1)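 MABA with M. bovis BCG, M. tuberculosis H37Ra or M. avium ATCC 25291. DMSO stocks (10 mg/mL) diluted in 7H9GC; final inoculum 2.5 × 10⁵ CFU/mL. Incubated 6 days, then alamar blue plus Tween 80 added and read by fluorescence after about 24 h. […]. Tested in triplicate at 100, 50, 10 and 1 µg/mL; two experiments, mean reported.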

[2] = test system: Mycobacterium avium; test: Antimycobacterial activity against Mycobacterium avium ATCC 25291 at 50 ug/mL by microplate Alamar blue assay; format: functional; in short: as §1
[3] = test system: Mycobacterium avium; test: Antimycobacterial activity against Mycobacterium avium ATCC 25291 at 100 ug/mL by microplate Alamar blue assay; format: functional; in short: as §1
[4] = test system: Mycobacterium tuberculosis; test: Antimycobacterial activity against Mycobacterium tuberculosis H37Ra at 1ug/mL by microplate Alamar blue assay; format: functional; in short: as §1
[5] = test system: Mycobacterium tuberculosis; test: Antimycobacterial activity against Mycobacterium tuberculosis H37Ra at 10 ug/mL by microplate Alamar blue assay; format: functional; in short: as §1
[6] = test system: Mycobacterium tuberculosis; test: Antimycobacterial activity against Mycobacterium tuberculosis H37Ra at 100 ug/mL by microplate Alamar blue assay; format: functional; in short: as §1
[7] = test system: Mycobacterium tuberculosis; test: Antimycobacterial activity against Mycobacterium tuberculosis H37Ra by microplate Alamar blue assay; format: functional
In short: (§2)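 Same alamar blue microplate setup (7H9GC, 2.5 × 10⁵ CFU/mL, 6 days, then dye read after about 24 h), using 2-fold compound dilutions. MIC90 is the lowest concentration giving about 90% inhibition relative to bacteria-only wells after background subtraction. Visual MIC is the lowest concentration preventing the blue-to-pink change.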

[8] = test system: Mycobacterium avium; test: Antimycobacterial activity against Mycobacterium avium ATCC 25291 by microplate Alamar blue assay; format: functional; in short: as §2
[9] = Toxicity against human foreskin fibroblast cells after 3 days by MTT test; format: cell-based
In short: (§3)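 MTT viability assay. Vero or HFF cells seeded at 2.5 × 10⁵ cells/well and left to attach 6-8 h. Exposed to compound at 100, 50, 25, 12.5, 6.3 and 1.5 µg/mL for 3 days at 37 °C, with a DMSO control. MTT added for 4 h, then solubilized overnight; absorbance read at 560-650 nm.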

[10] = test system: Vero; test: Toxicity against Vero cells after 3 days by MTT test; format: cell-based; conditions: chlorocebus sabaeus, 72 h; in short: as §3
[11] = test system: Salmonella typhimurium; test: Antibacterial activity against Salmonella Typhimurium after 16 to 20 hrs by broth microdilution method; format: functional, Salmonella enterica subsp. enterica serovar Typhimurium; conditions: Salmonella enterica
In short: (§4)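 Broth microdilution MIC. Exponentially growing bacteria diluted in sterile liquid medium to a final inoculum of 1 × 10⁴ CFU/mL. Cultured with compound dilutions for 16-20 h; compounds tested at 100, 50, 10 and 1 µg/mL. MIC taken as the concentration giving 100% inhibition of bacterial growth.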

[12] = test system: Klebsiella aerogenes; test: Antibacterial activity against Enterobacter aerogenes after 16 to 20 hrs by broth microdilution method; format: functional; conditions: Klebsiella aerogenes; in short: as §4
[13] = test system: Listeria monocytogenes; test: Antibacterial activity Listeria monocytogenes ATCC 15313 after 16 to 20 hrs by broth microdilution method; format: functional; conditions: for MIC: Listeria monocytogenes, ATCC 15313; in short: as §4
[14] = test system: Staphylococcus aureus; test: Antibacterial activity against Staphylococcus aureus ATCC 25923 after 16 to 20 hrs by broth microdilution method; format: functional; conditions: for MIC: Staphylococcus aureus, ATCC 25923; in short: as §4
[15] = test system: Proteus vulgaris; test: Antibacterial activity against Proteus vulgaris ATCC 49132 after 16 to 20 hrs by broth microdilution method; format: functional; in short: as §4
[16] = test system: Escherichia coli; test: Antibacterial activity against Escherichia coli ATCC 25922 after 16 to 20 hrs by broth microdilution method; format: functional; conditions: Escherichia coli, ATCC 25922; in short: as §4
[17] = test system: Staphylococcus epidermidis; test: Antibacterial activity against Staphylococcus epidermidis ATCC 14990 after 16 to 20 hrs by broth microdilution method; format: functional; conditions: for MIC: Staphylococcus epidermidis, ATCC 14990; in short: as §4
[18] = test system: Streptococcus pyogenes; test: Antibacterial activity Streptococcus pyogenes ATCC 19615 after 16 to 20 hrs by broth microdilution method; format: functional; conditions: for MIC: Streptococcus pyogenes, ATCC 19615; in short: as §4
[19] = test system: Streptococcus pneumoniae; test: Antibacterial activity Streptococcus pneumoniae ATCC 49619 after 16 to 20 hrs by broth microdilution method; format: functional; conditions: for MIC: Streptococcus pneumoniae, ATCC 49619; in short: as §4
[20] = test system: Enterococcus faecalis; test: Antibacterial activity Enterococcus faecalis ATCC 29212 after 16 to 20 hrs by broth microdilution method; format: functional; conditions: for MIC: Enterococcus faecalis, ATCC 29212; in short: as §4
[21] = test system: Bacillus subtilis; test: Antibacterial activity against Bacillus subtilis ATCC 6633 after 16 to 20 hrs by broth microdilution method; format: functional; conditions: Bacillus subtilis, ATCC 6633; in short: as §4
[22] = test system: Pseudomonas aeruginosa; test: Antibacterial activity against Pseudomonas aeruginosa […] after 16 to 20 hrs by broth microdilution method; format: functional; conditions: Pseudomonas aeruginosa, ATCC 13048; in short: as §4

CCCCCCCCCCC#Cc1cn([C@@H]2O[C@H](CO)[C@@H](O)[C@@H]2O)c(=O)[nH]c1=O
inhibition at 50 µg/mL [1]: 100% | inhibition at 50 µg/mL [2]: 55% | inhibition at 100 µg/mL [3]: 100% | inhibition at 1 µg/mL [4]: 75% | inhibition at 10 µg/mL [5]: 100% | inhibition at 100 µg/mL [6]: 100% | MIC90 [7]: 1 mg/L (≈ 2.45 µM) | MIC90 [8]: 50 mg/L (≈ 122 µM) | CC50 at 72 h [9]: > 100 mg/L | CC10 [10]: > 100 mg/L

CCCCCCCCCCCC#Cc1cn([C@@H]2O[C@H](CO)[C@@H](O)[C@@H]2O)c(=O)[nH]c1=O
inhibition at 50 µg/mL [1]: 100% | inhibition at 100 µg/mL [3]: 25% | inhibition at 10 µg/mL [5]: 50% | inhibition at 100 µg/mL [6]: 100% | MIC90 [7]: 10 mg/L (≈ 23.7 µM) | CC50 at 72 h [9]: > 100 mg/L | CC10 [10]: > 100 mg/L

O=c1[nH]c(=O)n([C@@H]2O[C@H](CO)[C@@H](O)[C@H]2F)cc1Cl
inhibition at 100 µg/mL [3]: 0% | inhibition at 100 µg/mL [6]: 20%

Cc1cn([C@@H]2O[C@H](CO)[C@@H](O)[C@H]2F)c(=O)[nH]c1=S
inhibition at 100 µg/mL [3]: 0% | inhibition at 100 µg/mL [6]: 25%

O=c1[nH]c(=O)n([C@@H]2O[C@H](CO)[C@@H](O)[C@@H]2O)cc1C(O)C(Cl)Cl (some centres undefined)
inhibition at 100 µg/mL [3]: 0% | inhibition at 100 µg/mL [6]: 0%

O=c1[nH]c(=O)n([C@@H]2O[C@H](CO)[C@@H](O)[C@@H]2O)cc1C(O)CI (some centres undefined)
inhibition at 100 µg/mL [3]: 0% | inhibition at 100 µg/mL [6]: 0%

O=C(O)C(I)C(O)c1cn([C@@H]2O[C@H](CO)[C@@H](O)[C@H]2F)c(=O)[nH]c1=O (some centres undefined)
inhibition at 100 µg/mL [3]: 0% | inhibition at 100 µg/mL [6]: 0%

O=c1[nH]c(=O)n([C@@H]2O[C@H](CO)[C@@H](O)[C@@H]2O)cc1Cl
inhibition at 100 µg/mL [3]: 0% | inhibition at 100 µg/mL [6]: 0%

O=c1[nH]c(=S)ccn1[C@@H]1O[C@H](CO)[C@@H](O)[C@@H]1O
inhibition at 100 µg/mL [3]: 0% | inhibition at 100 µg/mL [6]: 0%

CCCCCC#Cc1cn([C@@H]2O[C@H](CO)[C@@H](O)[C@H]2F)c(=O)[nH]c1=O
inhibition at 100 µg/mL [3]: 0% | inhibition at 100 µg/mL [6]: 50% | CC50 at 72 h [9]: > 100 mg/L | CC10 [10]: > 100 mg/L

O=c1[nH]c(=S)ccn1[C@@H]1O[C@H](CO)[C@@H](O)[C@H]1F
inhibition at 100 µg/mL [3]: 0% | inhibition at 100 µg/mL [6]: 25%

CCOC(=O)/C=C/c1cn([C@@H]2O[C@H](CO)[C@@H](O)[C@@H]2O)c(=O)[nH]c1=O
inhibition at 100 µg/mL [3]: 0% | inhibition at 100 µg/mL [6]: 0%

CCCCCCCCC#Cc1cn([C@@H]2O[C@H](CO)[C@@H](O)[C@H]2F)c(=O)[nH]c1=O
inhibition at 50 µg/mL [1]: 100% | MIC [11]: > 100 mg/L | MIC [12]: > 100 mg/L | inhibition at 100 µg/mL [3]: 50% | Inhibition [13]: 100% | MIC [13]: 100 mg/L (≈ 261 µM) | inhibition at 1 µg/mL [4]: 25% | inhibition at 10 µg/mL [5]: 50% | Inhibition [14]: 100% | MIC [14]: 100 mg/L (≈ 261 µM) | MIC [15]: > 100 mg/L | inhibition at 100 µg/mL [6]: 100% | MIC90 [7]: 50 mg/L (≈ 131 µM) | MIC [16]: > 100 mg/L | CC50 at 72 h [9]: > 100 mg/L | Inhibition [17]: 100% | MIC [17]: 100 mg/L (≈ 261 µM) | Inhibition [18]: 100% | MIC [18]: 100 mg/L (≈ 261 µM) | CC10 [10]: > 100 mg/L | Inhibition [19]: 100% | MIC [19]: 100 mg/L (≈ 261 µM) | Inhibition [20]: 100% | MIC [20]: 100 mg/L (≈ 261 µM) | MIC [21]: > 100 mg/L | MIC [22]: > 100 mg/L

O=C(O)/C=C/c1cn([C@@H]2O[C@H](CO)[C@@H](O)[C@H]2F)c(=O)[nH]c1=O
inhibition at 100 µg/mL [3]: 0% | inhibition at 100 µg/mL [6]: 0%

NNC(=O)c1ccncc1 [ISONIAZID]
MIC [11]: > 100 mg/L | MIC [12]: > 100 mg/L | MIC [13]: > 100 mg/L | MIC [14]: > 100 mg/L | MIC [15]: > 100 mg/L | MIC [16]: > 100 mg/L | MIC [17]: > 100 mg/L | MIC [18]: > 100 mg/L | MIC [19]: > 100 mg/L | MIC [20]: > 100 mg/L | MIC [21]: > 100 mg/L | MIC [22]: > 100 mg/L
